ChEMBL document CHEMBL4014326, “Discovery of an Orally Bioavailable Benzimidazole Diacylglycerol Acyltransferase 1 (DGAT1) Inhibitor That Suppresses Body Weight Gain in Diet-Induced Obese Dogs and Postprandial Triglycerides in Humans” (J Med Chem, 2017)
≈ marks a conversion by molar mass, not a printed value. Each block holds one molecule with its values, some of them ahead of it. Calls of active or inactive are those of the source. No cut-off for these calls is given here.

Columns and labels:
[1] = Oral bioavailability in Sprague-Dawley rat at 3 mg/kg by LC/MS/MS analysis; format: ADME, organism-based; conditions: in vivo
In short: (§1)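 Male Sprague-Dawley rats, 200-300 g, dosed iv (n = 2) or po (n = 3) as solutions in NMP/PG or PEG400/ETPGS vehicles. Blood was taken from a jugular vein catheter at 0.083 (iv only), 0.25, 0.5, 1, 2, 4, 6 and 8 h into EDTA tubes, and plasma was analysed by LC-MS/MS. Values are means ± SD.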

[2] = Clearance in Sprague-Dawley rat at 1 mg/kg, iv by LC/MS/MS analysis; format: ADME, organism-based; conditions: in vivo; in short: as §1
[3] = Half life in Sprague-Dawley rat at 1 mg/kg, iv by LC/MS/MS analysis; format: ADME, organism-based; conditions: in vivo; in short: as §1
[4] = AUC (0 to 8 hrs) in Sprague-Dawley rat at 1mg/kg, iv by LC/MS/MS analysis; format: ADME, organism-based; design: time < 8 hr, dose 1 mg/kg, route intravenous; conditions: in vivo; in short: as §1
[5] = Permeability across basolateral to apical side in human Caco2 cells; format: ADME, cell-based; conditions: Caco-2, read-out: permeability
In short: (§2)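 Caco-2 monolayer permeability was measured in the A-B and B-A directions, and the efflux ratio was taken as B-A/A-B.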

[6] = AUC (0 to 8 hrs) in Sprague-Dawley rat at 3 mg/kg, po by LC/MS/MS analysis; format: ADME, organism-based; design: dose 3 mg/kg, time < 8 hr, route oral; conditions: in vivo; in short: as §1
[7] = biological target: T1, Diacylglycerol O-acyltransferase 1 (Mus musculus, UniProt Q9Z2A7); experiment: Inhibition of DGTA1 in mouse C2C12 cells assessed as inhibition of triglyceride formation after 2 hrs by LC/MS/MS analysis; format: cell-based
T1 sequence (Q9Z2A7 whole entry): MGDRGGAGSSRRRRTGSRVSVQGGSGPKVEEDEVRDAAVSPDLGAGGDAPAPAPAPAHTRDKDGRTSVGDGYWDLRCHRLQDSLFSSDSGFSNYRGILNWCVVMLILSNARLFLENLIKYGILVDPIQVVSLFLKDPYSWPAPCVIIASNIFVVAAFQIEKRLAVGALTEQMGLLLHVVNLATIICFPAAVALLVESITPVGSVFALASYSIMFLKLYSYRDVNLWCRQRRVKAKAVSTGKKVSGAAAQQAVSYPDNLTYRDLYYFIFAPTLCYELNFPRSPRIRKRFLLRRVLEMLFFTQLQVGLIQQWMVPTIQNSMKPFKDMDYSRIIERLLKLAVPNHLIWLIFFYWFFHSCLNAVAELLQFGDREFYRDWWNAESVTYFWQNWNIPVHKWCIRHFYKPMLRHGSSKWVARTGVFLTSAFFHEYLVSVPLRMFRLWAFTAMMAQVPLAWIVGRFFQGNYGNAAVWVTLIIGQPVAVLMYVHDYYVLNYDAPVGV
In short: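 C2C12 cells were seeded in DMEM with 5 mM glucose and 10% FBS for 18 h at 37 °C. Medium was then replaced with DMEM, 5 mM glucose and 250 µM oleate-BSA plus inhibitor (0.5% DMSO final) for 2 h at 37 °C. Cells were extracted with butanol containing tripalmitolein internal standard and triglyceride was read by LC-MS/MS. An 11-point, 3-fold dose response was run in quadruplicate.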

[8] = Solubility of the compound at pH 6.8 after 24 hrs; format: physicochemical; conditions: buffer
In short: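 Solubility was measured in pH 6.8 buffer after 24 h incubation.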

[9] = Cmax in Sprague-Dawley rat at 3 mg/kg, po by LC/MS/MS analysis; format: ADME, organism-based; design: dose 3 mg/kg, route oral; conditions: in vivo; in short: as §1
[10] = Tmax in Sprague-Dawley rat 3 mg/kg, po by LC/MS/MS analysis; format: ADME, organism-based; conditions: in vivo; in short: as §1
[11] = Permeability across apical to basolateral side in human Caco2 cells; format: ADME, cell-based; conditions: Caco-2, read-out: permeability; in short: as §2
[12] = Volume of distribution at steady state in Sprague-Dawley rat at 1 mg/kg, iv by LC/MS/MS analysis; format: ADME, organism-based; conditions: in vivo, read-out: Vdss; in short: as §1
[13] = Drug level in rat hepatocytes treated with [3H]-3-(4-(6-(5-(4-Methoxyphenyl)-1,3,4-oxadiazol-2-yl)-1H-benzo[d]imidazol-2-yl)-3,5-dimethylphenyl)-2,2-dimethylpropanoic acid at 12.5 uM after 18 hrs; format: ADME, cell-based, Hepatocyte
In short: (§3)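 [3H]-labelled compound (12.5 µM) was incubated for 18 h with rat, dog, monkey or human hepatocytes, and metabolites were profiled.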

[14] = Drug level in dog hepatocytes treated with [3H]-3-(4-(6-(5-(4-Methoxyphenyl)-1,3,4-oxadiazol-2-yl)-1H-benzo[d]imidazol-2-yl)-3,5-dimethylphenyl)-2,2-dimethylpropanoic acid at 12.5 uM after 18 hrs; format: ADME, cell-based, Canis lupus familiaris, Hepatocyte; in short: as §3
[15] = Drug level in human hepatocytes treated with [3H]-3-(4-(6-(5-(4-Methoxyphenyl)-1,3,4-oxadiazol-2-yl)-1H-benzo[d]imidazol-2-yl)-3,5-dimethylphenyl)-2,2-dimethylpropanoic acid at 12.5 uM after 18 hrs; format: ADME, cell-based, Hepatocyte; in short: as §3
[16] = Drug level in monkey hepatocytes treated with [3H]-3-(4-(6-(5-(4-Methoxyphenyl)-1,3,4-oxadiazol-2-yl)-1H-benzo[d]imidazol-2-yl)-3,5-dimethylphenyl)-2,2-dimethylpropanoic acid at 12.5 uM after 18 hrs; format: ADME, cell-based, Macaca mulatta, Hepatocyte; conditions: rhesus monkey; in short: as §3
[17] = Ratio of IC50 for DGTA1 in mouse C2C12 cells to IC50 for recombinant human His6-tagged DGAT1; format: cell-based
In short: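 Ratio of the C2C12 cellular IC50 to the enzymatic IC50. Enzyme assay: Sf9 membranes expressing human His6-DGAT1 with 50 µM diolein and 50 µM oleoyl-CoA in 50 mM HEPES pH 7.5, 5 mM MgCl2 and 10% ethanol, 30 min at room temperature. Triolein was read by LC-MS/MS, with a 10-point, 3-fold dose response run in duplicate.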

Homo sapiens = experiment: Antiobesity activity in high fat-fed human assessed as suppression of postprandial plasma triglyceride level compound administered as single oral dose; format: functional
In short: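 Randomized, double-blind, placebo-controlled single ascending dose study in overweight or obese healthy adults aged 18-55. Single oral doses of 5-600 mg (n = 8 per dose) or placebo (n = 12) were given. About 1 h after dosing, subjects ate a ~1000 kcal, 55% fat test meal, and plasma triglycerides were compared against an untreated baseline meal test monitored for 9 h.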

Rattus norvegicus = species: Rattus norvegicus; experiment: Antiobesity activity in rat assessed as suppression of postprandial triglyceride levels; format: functional
Canis familiaris [18] = experiment: Antiobesity activity in fasted Beagle dog assessed as postprandial triglyceride AUC in plasma at 1 mg/kg administered via oral gavage prior to 30 mins of […] measured after 4 hrs (reference value: 35400 +/- 8863 mg/dL.min); format: functional, organism-based; design: dose 1 mg/kg, time < 4 hr; conditions: Canis lupus familiaris
Canis familiaris [19] = experiment: Antiobesity activity in high fat diet-fed dog assessed as reduction in body weight gain at 5 mg/kg, po qd administered via gelatin capsule after 21 days relative to vehicle control; design: scale not given: the % may be the effect or the level left
[20] = Protein binding in dog plasma at 5 mg/kg, po after 24 hrs; format: ADME, organism-based, Canis lupus familiaris; conditions: read-out: PPB (converted)
[21] = Plasma concentration in high fat diet-fed dog at 5 mg/kg, po administered via gelatin capsule after 90 mins
[22] = AUC (0 to 24 hrs) in dog plasma at 5 mg/kg, po after 24 hrs; format: ADME, organism-based, Canis lupus familiaris; design: time < 24 hr, dose 5 mg/kg, route oral
Plasma = experiment: Unbound concentration in dog plasma at 5 mg/kg, po after 24 hrs; format: ADME, organism-based, Canis lupus familiaris; conditions: in vivo
[23] = Plasma concentration in high fat diet-fed dog at 5 mg/kg, po qd administered via gavage measured after twenty-ninth dose; format: ADME, organism-based, Canis lupus familiaris
[24] = Oral bioavailability in Sprague-Dawley rat at 5 mg/kg by LC/MS/MS analysis; format: ADME, organism-based; conditions: in vivo; in short: as §1
[25] = Cmax in Sprague-Dawley rat at 5 mg/kg, po by LC/MS/MS analysis; format: ADME, organism-based; design: dose 5 mg/kg, route oral; conditions: in vivo; in short: as §1
[26] = Tmax in Sprague-Dawley rat 5 mg/kg, po by LC/MS/MS analysis; format: ADME, organism-based; conditions: in vivo; in short: as §1
[27] = AUC (0 to 8 hrs) in Sprague-Dawley rat at 5 mg/kg, po by LC/MS/MS analysis; format: ADME, organism-based; design: dose 5 mg/kg, time < 8 hr, route oral; conditions: in vivo; in short: as §1

bioavailability [1]: 23%
clearance [2]: 5.5 mL/min/kg
half-life [3]: 48 min
AUC(0-t) at 8 h [4]: 6.11 µM·h
Papp B→A [5]: 12.4 ×10⁻⁶ cm/s
AUC(0-t) at 8 h [6]: 4.23 µM·h
IC50 [7]: 954 nM
solubility at 24 h [8]: 8 µM (≈ 3.94 µg/mL)
Cmax [9]: 1720 nM
Tmax [10]: 30 min
Papp A→B [11]: 3.5 ×10⁻⁶ cm/s
Vd [12]: 0.4 L/kg
Structure (SMILES): Cc1cc(CC(C)(C)C(=O)O)cc(C)c1-c1nc2ccc(C(=O)Nc3ccc4ccccc4n3)cc2[nH]1

Drug metabolism [13]: Metabolite_Detected
Drug metabolism [14]: Metabolite_Detected
Drug metabolism [15]: Metabolite_Detected
Drug metabolism [16]: Metabolite_Detected
Structure (SMILES): Cc1cc(CC(C)(C)C(=O)O)cc(C)c1-c1nc2ccc(-c3nnc(-c4ccc(O)cc4)o3)cc2[nH]1

Structure (SMILES): COc1ccc(-c2nnc(-c3ccc4nc(-c5c(C)cc(CC(C)(C)C(=O)O)cc5C)[nH]c4c3)o2)cc1
Ratio IC50 [17]: 9
Activity (Homo sapiens): Dose-dependent effect
Activity (Rattus norvegicus): Active
AUC (Canis familiaris [18]): 308000 ng·h/mL

bioavailability [1]: 2%
clearance [2]: 21 mL/min/kg
half-life [3]: 96 min
AUC(0-t) at 8 h [4]: 1.69 µM·h
Papp B→A [5]: 9.2 ×10⁻⁶ cm/s
AUC(0-t) at 8 h [6]: 0.103 µM·h
IC50 [7]: 181 nM
Cmax [9]: 40 nM
Tmax [10]: 30 min
Papp A→B [11]: 1.4 ×10⁻⁶ cm/s
Vd [12]: 0.7 L/kg
Structure (SMILES): COc1ccc(-c2nnc(-c3ccc4nc(-c5c(C)cc(CCC(=O)O)cc5C)[nH]c4c3)o2)cc1

Structure (SMILES): COc1ccc(-c2nnc(-c3ccc4nc(-c5c(C)cc(CC(C)(C)C(=O)O)cc5C)[nH]c4c3)o2)cc1.[Na+]
Activity (Canis familiaris [19]): 11%
fraction unbound at 24 h [20]: 0.009
concentration at 1.5 h [21]: 738 nM
AUC(0-t) at 24 h [22]: 5.27 µM·h
Cp(f) (Plasma): 2 nM
concentration at 29 days [23]: 930 nM

Drug metabolism [13]: Metabolite_Detected
Drug metabolism [14]: Metabolite_Detected
Drug metabolism [15]: Metabolite_Detected
Drug metabolism [16]: Metabolite_Detected
Structure (SMILES): COc1ccc(-c2nnc(-c3ccc4nc(-c5c(C)cc(CC(C)(C)C(=O)O[C@@H]6O[C@H](C(=O)O)[C@@H](O)[C@H](O)[C@H]6O)cc5C)[nH]c4c3)o2)cc1

clearance [2]: 6.9 mL/min/kg
bioavailability [24]: 2%
Cmax [25]: 333 nM
half-life [3]: 102 min
AUC(0-t) at 8 h [4]: 5.23 µM·h
Papp B→A [5]: 14.1 ×10⁻⁶ cm/s
Tmax [26]: 24 min
AUC(0-t) at 8 h [27]: 0.405 µM·h
IC50 [7]: 913 nM
Papp A→B [11]: 1.4 ×10⁻⁶ cm/s
Vd [12]: 0.4 L/kg
Structure (SMILES): Cc1cc(CCC(=O)O)cc(C)c1-c1nc2ccc(C(=O)Nc3ccc4ccccc4n3)cc2[nH]1

Structure (SMILES): Cc1cc(CCC(=O)O)cc(C)c1-c1nc2ccc(C(=O)Nc3ccc(C(C)(C)C)cc3)cc2[nH]1
Ratio IC50 [17]: 10
